# Compound activity as filed in PubChem.
# MPTP block: mitochondrial permeability transition pore inhibitors, primary screen, biochemical, isolated mouse mitochondria, absorbance | Ca2+ swelling absorbance, 30 min | inhibition, % at 10 µM | 1.4% of 360,000 active;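 active = inhibition of 50% or more, scaled per plate between neutral and stimulator controls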;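 also: 0% = DMSO wells given calcium and 100% = 1 mM EGTA wells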
# XBP1 UPR activ: activators of adaptive XBP1 UPR arm, primary screen, cell-based, CHO-XBP1 luciferase reporter, luminescence, uHTS. IRE1-XBP1 UPR activation; percent of tunicamycin response, DMSO as zero. 0.33% of 330,000 active. activation, % at 20 µM. AID 463104, 2010;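 active = versus positive control, 20 µM dose yields 30% or more activation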;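 also: 100% = tunicamycin at 10 µg/mL and 0% = DMSO only wells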
#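 Signal: luciferase luminescence; Assay system: CHO-XBP1 luciferase reporter cells; Amount: one thousand reporter cells per well; Dosing: 20 µM single concentration, DMSO 1%; Benchmarks: high control tunicamycin 10 µg/mL final, low control DMSO vehicle only; Schedule: 6 h compound exposure at 37 °C, 5% CO2; Evaluation: percent activation relative to tunicamycin reference.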
# UPR CHOP act: activators of apoptotic CHOP UPR arm, primary screen, cell-based, CHO-CHOP luciferase reporter, luminescence, uHTS | activation, % at 10 µM | AID 449763, 2010 | UPR activation; percent of tunicamycin response over DMSO baseline | 0.34% of 330,000 active;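 active = at 10 µM dose, activation of 40% or more, normalized to positive control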;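 also: 100% = tunicamycin at 10 µg/mL and 0% = DMSO alone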
#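 Assay system: CHO-CHOP cells, stable luciferase reporter of PERK-eIF2a-CHOP signalling / Buffer or medium: F12 plus 10% serum / Compound dosing: one dose, 10 µM in 0.5% DMSO / Times: 6 h compound treatment, 37 °C / Technique: luciferase luminescence / Read-out: % reporter activation, DMSO baseline versus tunicamycin full activation / Benchmarks: tunicamycin and DMSO controls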
# aDG glyco act: activators of alpha-DG glycosylation, primary screen, uHTS, Pro5-aDG cells, AlphaScreen. alpha-DG glycosylation AlphaScreen (IIH6); 0% Pro5, 100% B10-LARGE cell signal. activation, % at 10 µM. 0.22% of 360,000 active;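 active = activation of at least 8% versus controls, or a plate z-score of at least 8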;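 also: Pro5 are CHO cells carrying HIG-tagged alpha-DG that lacks glycosylation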
# NR3A LBD binder: binders of NR3A ligand-binding domain, primary screen, biophysical, differential scanning fluorimetry, uHTS | Glutamate receptor ionotropic, NMDA 3A (GRIN3A) ligand-binding domain | NR3A LBD differential scanning fluorimetry, Tm shift; 0% = protein alone, 100% = glycine-bound protein | Tm shift relative to glycine control, % at 25 µM | 2.5% of 340,000 active | AID 1259313, 2017;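 active = melting temperature shift of at least 10% of the positive control shift, at one fixed dose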
# CHOP inhibitor: inhibitors of CHOP promoter induction, primary screen, cell-based, unfolded protein response, luciferase reporter; CHO-K1 CHOP-promoter luciferase, tunicamycin-induced, 15-18 h; inhibition, % at 10 µM; 3.8% of 220,000 active;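 active = compounds that reduced the stress-induced luciferase reporter signal by more than about 70% of percent inhibition, limit read from the data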;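 also: 0% = tunicamycin plus vehicle and 100% = wells without tunicamycin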
# * hit, by the source's call; . = no result given. Rows were chosen to be rich in hits. Some 5.6% of all compounds tested hit in one or more screens of this group.
SMILES,MPTP block,XBP1 UPR activ,UPR CHOP act,aDG glyco act,NR3A LBD binder,CHOP inhibitor
Cc1ccccc1NCC(=O)N/N=C/c1c(C)c(C(=O)c2ccc(Cl)cc2)n2ccccc12,1,-2,2,0,12*,2
CCCCN1C(=O)c2ccc(C(=O)Nc3cccc(C)c3C)cc2C1=O,0,1,2,0,0,76*
Cc1ccc(S(=O)(=O)NC(C(=O)Oc2ccc3ccc(=O)oc3c2)c2ccccc2)cc1 (stereo not given),1,-2,-1,0,-11,22
COc1ccc(NC(=O)CSc2nnc(NC(=O)c3ccc(S(=O)(=O)N4CCOCC4)cc3)s2)cc1,0,1,-1,0,31*,2
CCOC(=O)c1sc2nc(N3CCCC3)c3c(c2c1N)CC(C)(C)OC3,1,5,1,0,-4,-1
CCOC1(C)OCC(=O)[C@]2(CCC3C4CCC5=CC(=O)C=CC5(C)C4C(=O)CC32C)O1 (stereo not given in full),2,0,1,0,-1,33
CN(C(=O)C1CCCO1)C1CCS(=O)(=O)C1 (stereo not given),-3,-2,1,0,14*,.
O=C1c2ccccc2C(=O)N1CCc1ccccn1,0,2,3,0,0,-10
Cn1c(NCc2ccco2)nc2c1c(=O)n(Cc1ccc(Cl)cc1)c(=O)n2C,1,4,-2,0,15*,79*
O=S(=O)(Nc1cc(Cl)cc(Cl)c1)N1CCOCC1,-2,-3,2,0,-1,.
CN(C(=O)Nc1ccccc1)C1CCS(=O)(=O)C1 (stereo not given),0,0,2,0,0,3
Cc1cc(C)n2nc(-c3sccc3-n3cccc3)cc2n1,-3,-2,-2,0,11*,-28
COc1ccccc1-c1csc(NC(=O)c2ccc(N3C(=O)CCC3=O)cc2)n1,-1,-3,-1,0,34*,63
Cc1ccc(-c2cc(C(=O)Nc3sc4c(c3C(=O)NCc3ccco3)CCC4)[nH]n2)c(O)c1,6,16,1,-1,21*,31
Cc1ccc(-n2[nH]c(C)c(C=Nc3ccc(S(=O)(=O)Nc4nccs4)cc3)c2=O)cc1C,0,-1,3,0,15*,23
C#CCN(C)CC/C=C1\c2ccccc2CSc2ccccc21,33,-1,0,0,1,29
Cc1ccc(S(=O)(=O)N2CCN(C(=O)COC(=O)/C=C/c3cccc([N+](=O)[O-])c3)CC2)c(C)c1,0,.,.,0,1,.
COc1ccc2cc3cc(C(=O)Nc4ccc5c(c4)OCO5)oc3nc2c1,1,1,2,1,26*,-35
O=C(Nc1ccc(NC(=O)c2cccs2)cc1Cl)c1ccco1,-2,1,6,0,4,-45
O=C(N/N=C/c1ccc([N+](=O)[O-])o1)c1ccc2c(c1)OCO2,1,-3,-1,10*,-1,.
COc1cc(/C=N/NC(=O)c2cccc([N+](=O)[O-])c2)ccc1OCc1ccc(C)cc1,4,-2,-2,0,17*,50
Cc1cccc(-c2nnc(NC(=O)c3ccco3)s2)c1,1,0,3,0,24*,.
O=C(Cc1nnc(NC(=O)Nc2ccc(F)cc2)s1)Nc1ccccc1,3,-2,-1,0,25*,24
Cc1c(Cl)ccc2c(C(=O)NC(C)c3ccncc3)cc(-c3ccncc3)nc12 (stereo not given),.,4,2,.,.,79*
CCOc1ccc(N/C=C/C(=O)c2ccc3ccccc3c2)c([N+](=O)[O-])c1,1,0,4,0,37*,16
SMILES,MPTP block,XBP1 UPR activ,UPR CHOP act,aDG glyco act,NR3A LBD binder,CHOP inhibitor
COc1nccnc1NS(=O)(=O)c1ccc(N=Cc2c(C)[nH]n(-c3ccc(Cl)cc3)c2=O)cc1,.,3,4,.,.,19
O=C(Cc1ccc(Cl)cc1)NNC(=O)C1CC=CCC1C(=O)O (stereo not given),-1,0,1,0,.,.
Cc1ccc(C)c(SCC(=O)Nc2cc(C)nn2-c2ccc(F)cc2)c1,.,.,.,.,.,28
Cc1cccc(C(=O)NC(=S)NNC(=O)Cc2ccccc2)c1,28,2,0,0,0,20
COc1ccccc1N(C)S(=O)(=O)c1ccc(C(=O)OCC(=O)c2c[nH]c3ccccc23)cc1,2,1,0,0,23*,41
COc1cccc(-c2cc(C(F)(F)F)nc(NCc3ccco3)n2)c1,2,0,0,0,-11,71*
O=C(Nc1cccc(Cl)c1)c1cc(S(=O)(=O)N2CCOCC2)cs1,-1,-3,0,0,31*,.
CC(NC(=O)C1CCN(S(=O)(=O)c2cc([N+](=O)[O-])ccc2Cl)CC1)c1ccccc1 (stereo not given),4,0,-2,0,3,-21
S=c1[nH]nc(-c2ccc(Br)cc2)n1Cc1ccccc1,4,2,-1,0,14*,55
CC(=O)Oc1c(Br)cc(N(C(C)=O)S(=O)(=O)c2ccccc2)c2ccccc12,2,5,7,3.0*,-3,.
CCc1ccc(CCC(=O)Nc2sc(C)c(C)c2C(=O)OC)o1,1,-2,0,0,-2,83*
COc1ccc(NS(=O)(=O)c2cc(NC(=O)[C@@H](NC(=O)c3ccccc3)C(C)C)ccc2C)cc1,2,4,5,0,13*,2
Cc1ccc2oc(=O)c3cnn(CC(=O)Nc4cc(-c5cccc(F)c5)no4)c3c2c1,2,0,-1,0,-9,96*
COc1ccc(C(=O)N2CCN(c3ccc(NC(=O)Cc4ccccc4)cc3)CC2)cc1,0,-4,0,0,-4,.
Cc1cc(Oc2ccc(N)cn2)cc(C)c1Cl,1,3,2,0,1,6
CC(C)Oc1cc(NC(=O)CS(=O)CC(=O)N(C)C)c(Cl)cc1Cl (stereo not given),0,-2,1,0,-2,14
CC(C)c1ccc(NC(=O)c2csnn2)cc1,-2,-2,0,0,4,40
CCOc1cc(C=O)ccc1OCCn1c([N+](=O)[O-])cnc1C,0,-2,0,0,-1,.
CCOc1ccccc1-c1nc2c(s1)CCc1onc(-c3ccc(OC)cc3)c1-2,1,-2,-1,0,17*,.
CCc1noc(C)c1C(=O)Nc1cccc2ncccc12,0,1,0,0,2,.
O=C(NC1CCCC1)c1cc2nc(-c3ccccc3)cc(-c3ccccc3)n2n1,2,1,1,0,2,0
CCOC(=O)c1c(NC(=O)COC(=O)CNC(=O)c2ccc(Cl)cc2Cl)sc(C(=O)N(C)C)c1C,-1,2,-1,0,2,.
